{"source": "paper PMC7655718", "about": "(The Journal of antibiotics, 2020)", "key": {"[1]": {"test_system": "S. aureus ATCC 33591 (Sa91)", "experiment": "MIC, microdilution with resazurin", "assay_type": "cell-based", "settings": "Staphylococcus aureus, ATCC33591, read-out: MIC Sa91", "method_in_brief": "(§1)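 Compounds dissolved in DMSO at 2 mg/mL. Overnight blood-agar colonies were suspended in PBS to 0.5 McFarland, then diluted in Mueller Hinton broth to about 1x10^6 cfu/mL with resazurin (1:1000 of 0.1% w/v stock). Twofold DMSO dilutions were added 1:40, giving 50 to 0.4 μg/mL at 2.5% DMSO. Incubation was 35 °C for 16-20 h. Blue/non-turbid wells counted as inhibited, pink/turbid as grown.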"}, "[2]": {"test_system": "S. aureus ATCC 25923 preformed biofilm", "experiment": "Biofilm destruction assay", "assay_type": "cell-based, Staphylococcus aureus", "settings": "2xMIC, MIC and 0.5xMIC tested, 24 hours", "method_in_brief": "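Biofilm was first grown in 96-well plates for 24 h at 35 °C and washed with PBS to remove unadhered cells. Fresh yeast extract casamino acid broth was added with compound at 2xMIC, MIC or 0.5xMIC, or DMSO, in triplicate, plus broth-only wells. Incubation was 35 °C for 24 h. Crystal violet was stained, solubilised and read at 620 nm. % destruction = [1−(ODcompound−ODbroth)/(ODdmso−ODbroth)]×100, from triplicate means.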"}, "[3]": {"test_system": "A. baumannii ATCC 19606 (type strain, Ab06)", "experiment": "MIC and MBC", "assay_type": "cell-based, Acinetobacter baumannii", "settings": "for MIC / MBC: Acinetobacter baumannii", "method_in_brief": "as §1"}, "[4]": {"test_system": "S. epidermidis 700296 (Se)", "experiment": "MIC, microdilution with resazurin", "assay_type": "cell-based", "settings": "Staphylococcus epidermidis, read-out: MIC Se", "method_in_brief": "as §1"}, "[5]": {"test_system": "human embryonic kidney cell line (HEK293)", "experiment": "Toxicity against HEK293 cell line", "assay_type": "cell-based"}, "[6]": {"test_system": "S. aureus BAA-2312 (Sa12)", "experiment": "MIC, microdilution with resazurin", "assay_type": "cell-based", "settings": "Staphylococcus aureus, BAA2312, read-out: MIC Sa12", "method_in_brief": "as §1"}, "[7]": {"test_system": "B. subtilis ATCC 6623 (Bs)", "experiment": "MIC, microdilution with resazurin", "assay_type": "cell-based, Bacillus subtilis", "settings": "for MIC: Bacillus subtilis, ATCC6623, read-out: MIC Bs"}, "[8]": {"test_system": "S. aureus ATCC 25923 (Sa23)", "experiment": "MIC, microdilution with resazurin", "assay_type": "cell-based", "settings": "Staphylococcus aureus, ATCC25923, read-out: MIC Sa23", "method_in_brief": "as §1"}, "[9]": {"test_system": "tested Gram-positive bacterial strains", "experiment": "MIC, text summary over tested Gram-positive strains", "assay_type": "cell-based", "settings": "read-out: MIC value as low as"}, "[10]": {"test_system": "A. baumannii ATCC 747 (Ab47)", "experiment": "MIC, microdilution with resazurin", "assay_type": "cell-based, Acinetobacter baumannii", "settings": "for MIC: Acinetobacter baumannii, ATCC747, read-out: MIC Ab47; for MIC Ab47: A. baumannii ATCC 747", "method_in_brief": "as §1"}, "[11]": {"test_system": "S. aureus ATCC 33592 (Sa92)", "experiment": "MIC, microdilution with resazurin", "assay_type": "cell-based", "settings": "Staphylococcus aureus, ATCC33592, read-out: MIC Sa92", "method_in_brief": "as §1"}, "[12]": {"test_system": "S. aureus ATCC 700699 (Sa99)", "experiment": "MIC, microdilution with resazurin", "assay_type": "cell-based", "settings": "Staphylococcus aureus, ATCC700699, read-out: MIC Sa99", "method_in_brief": "as §1"}, "[13]": {"test_system": "S. aureus ATCC 25923 biofilm formation", "experiment": "Biofilm inhibition assay", "assay_type": "cell-based, Staphylococcus aureus", "settings": "2xMIC, MIC and 0.5xMIC concentrations, 24 hours", "method_in_brief": "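Blood-agar culture was suspended in PBS (0.5 McFarland), then diluted 1:100 in yeast extract casamino acid broth (about 1x10^6 cfu/mL). Compound at 2xMIC, MIC and 0.5xMIC was added before biofilm formation, in triplicate, with broth-only and bacteria+DMSO controls. Incubation was 35 °C for 24 h. Wells were PBS-washed, dried, stained with 0.1% crystal violet, solubilised in 33% acetic acid and read at 620 nm. % inhibition = [1−(ODcompound−ODbroth)/(ODdmso−ODbroth)]×100, from mean and SD.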"}, "[14]": {"test_system": "tested A. baumannii strains", "experiment": "MIC, text summary over A. baumannii strains", "assay_type": "cell-based, Acinetobacter baumannii", "settings": "Acinetobacter baumannii, read-out: MIC value as low as", "method_in_brief": "as §1"}, "[15]": {"test_system": "A. baumannii ATCC BAA-1605 (Ab05)", "experiment": "MIC, microdilution with resazurin", "assay_type": "cell-based, Acinetobacter baumannii", "method_in_brief": "as §1"}, "[16]": {"test_system": "A. baumannii ATCC 19606", "experiment": "Time kill assay", "assay_type": "cell-based, Acinetobacter baumannii", "settings": "4xMIC", "method_in_brief": "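Growth curves by optical density set the log phase. Log-phase bacteria (about 2 h shaking in Mueller Hinton broth II) were diluted in warm broth to about 3x10^6 cfu/mL. They were exposed to compound at 4xMIC (other multiples where indicated), in triplicate, at 35 °C. Colistin (A. baumannii) or vancomycin (S. aureus) and DMSO were included. Samples at 0, 2, 4, 6, 8, 10, 12 and 24 h were counted by drop plate on blood agar (18-24 h, 35 °C). Log cfu/mL was plotted against time.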"}}, "note": "Read-outs that look alike come from different tables or passages of the source."}
{"smiles": "O=C(O)c1ccc(-n2cc(/C=N/N(Cc3ccccc3)Cc3ccccc3)c(-c3ccc4ccccc4c3)n2)cc1", "note": "[Compound 10]", "values": [{"measurement": "MIC", "setting": "[1]", "value": 1.56, "unit": "µg/mL"}, {"measurement": "destruction of preformed biofilm", "setting": "[2]", "value": "excellent ability to eliminate the preformed biofilms"}, {"measurement": "MIC", "setting": "[3]; ATCC19606, read-out: MIC Ab06", "value": "> 50", "unit": "µg/mL"}, {"measurement": "MIC", "setting": "[4]", "value": 3.12, "unit": "µg/mL"}, {"measurement": "toxicity for HEK293", "setting": "[5]", "value": "did not show any significant toxicity"}, {"measurement": "IC50", "setting": "[5]; Homo sapiens, HEK293, read-out: IC50 for HEK293 cell line", "value": "~50", "unit": "µg/mL"}, {"measurement": "MIC", "setting": "[6]", "value": 3.12, "unit": "µg/mL"}, {"measurement": "MIC Bs", "setting": "[7]; B. subtilis ATCC 6623", "value": "no activity"}, {"measurement": "MIC", "setting": "[7]", "value": "> 50", "unit": "µg/mL"}, {"measurement": "MIC", "setting": "[8]", "value": 3.12, "unit": "µg/mL"}, {"measurement": "MIC", "setting": "[9]", "value": "≥ 1.56", "unit": "µg/mL"}, {"measurement": "MIC", "setting": "[10]", "value": "> 50", "unit": "µg/mL"}, {"measurement": "MIC", "setting": "[11]", "value": 1.56, "unit": "µg/mL"}, {"measurement": "MIC", "setting": "[12]", "value": 1.56, "unit": "µg/mL"}, {"measurement": "inhibition of biofilm formation", "setting": "[13]", "value": "very effective"}]}
{"smiles": "O=C(O)c1ccc(-n2cc(/C=N/Nc3ccccc3F)c(-c3ccc4ccccc4c3)n2)cc1", "note": "[Compound 14]", "values": [{"measurement": "MIC", "setting": "[1]", "value": 12.5, "unit": "µg/mL"}, {"measurement": "MIC", "setting": "[3]; ATCC19606, read-out: MIC Ab06", "value": 25, "unit": "µg/mL"}, {"measurement": "MIC", "setting": "[4]", "value": 12.5, "unit": "µg/mL"}, {"measurement": "MIC", "setting": "[14]", "value": "≥ 6.25", "unit": "µg/mL"}, {"measurement": "MIC", "setting": "[6]", "value": 12.5, "unit": "µg/mL"}, {"measurement": "MIC", "setting": "[7]", "value": 6.25, "unit": "µg/mL"}, {"measurement": "MIC", "setting": "[8]", "value": 12.5, "unit": "µg/mL"}, {"measurement": "MIC", "setting": "[9]", "value": "≥ 1.56", "unit": "µg/mL"}, {"measurement": "MIC", "setting": "[10]", "value": 25, "unit": "µg/mL"}, {"measurement": "MIC", "setting": "[11]", "value": 1.56, "unit": "µg/mL"}, {"measurement": "MIC", "setting": "[12]", "value": 3.12, "unit": "µg/mL"}]}
{"smiles": "O=C(O)c1ccc(-n2cc(/C=N/Nc3cccc(F)c3)c(-c3ccc4ccccc4c3)n2)cc1", "note": "[Compound 15]", "values": [{"measurement": "MIC", "setting": "[1]", "value": 12.5, "unit": "µg/mL"}, {"measurement": "MBC", "setting": "[3]; ATCC19606", "value": 12.5, "unit": "µg/mL"}, {"measurement": "MIC", "setting": "[3]; ATCC19606", "value": 6.25, "unit": "µg/mL"}, {"measurement": "MIC", "setting": "[3]; ATCC19606, read-out: MIC Ab06", "value": 6.25, "unit": "µg/mL"}, {"measurement": "MIC", "setting": "[4]", "value": 6.25, "unit": "µg/mL"}, {"measurement": "MIC", "setting": "[14]", "value": "≥ 6.25", "unit": "µg/mL"}, {"measurement": "MIC", "setting": "[6]", "value": 12.5, "unit": "µg/mL"}, {"measurement": "MIC", "setting": "[7]", "value": 12.5, "unit": "µg/mL"}, {"measurement": "MIC", "setting": "[8]", "value": 6.25, "unit": "µg/mL"}, {"measurement": "MIC", "setting": "[9]", "value": "≥ 1.56", "unit": "µg/mL"}, {"measurement": "MIC", "setting": "[10]", "value": 12.5, "unit": "µg/mL"}, {"measurement": "MIC", "setting": "[11]", "value": 3.12, "unit": "µg/mL"}, {"measurement": "MIC", "setting": "[12]", "value": 1.56, "unit": "µg/mL"}]}
{"smiles": "O=C(O)c1ccc(-n2cc(/C=N/Nc3cccc(Br)c3)c(-c3ccc4ccccc4c3)n2)cc1", "note": "[Compound 17]", "values": [{"measurement": "MIC", "setting": "[1]", "value": 6.25, "unit": "µg/mL"}, {"measurement": "MIC Ab06", "setting": "[3]; A. baumannii ATCC 19606 (type strain)", "value": "moderately inhibited the growth"}, {"measurement": "MIC", "setting": "[3]; ATCC19606, read-out: MIC Ab06", "value": 12.5, "unit": "µg/mL"}, {"measurement": "MIC", "setting": "[4]", "value": 6.25, "unit": "µg/mL"}, {"measurement": "MIC Ab05", "setting": "[15]", "value": "did not inhibit the growth"}, {"measurement": "MIC", "setting": "[6]", "value": 6.25, "unit": "µg/mL"}, {"measurement": "MIC", "setting": "[7]", "value": 3.12, "unit": "µg/mL"}, {"measurement": "MIC", "setting": "[8]", "value": 6.25, "unit": "µg/mL"}, {"measurement": "MIC Ab47", "setting": "[10]", "value": "did not inhibit the growth"}, {"measurement": "MIC", "setting": "[10]", "value": "> 50", "unit": "µg/mL"}, {"measurement": "MIC", "setting": "[11]", "value": 1.56, "unit": "µg/mL"}, {"measurement": "MIC", "setting": "[12]", "value": 1.56, "unit": "µg/mL"}]}
{"smiles": "O=C(O)c1ccc(-n2cc(/C=N/Nc3ccc(Br)cc3)c(-c3ccc4ccccc4c3)n2)cc1", "note": "[Compound 18]", "values": [{"measurement": "MIC", "setting": "[1]", "value": 12.5, "unit": "µg/mL"}, {"measurement": "MBC", "setting": "[3]; ATCC19606", "value": 12.5, "unit": "µg/mL"}, {"measurement": "MIC", "setting": "[3]; ATCC19606", "value": 1.56, "unit": "µg/mL"}, {"measurement": "MIC", "setting": "[3]; ATCC19606, read-out: MIC Ab06", "value": 1.56, "unit": "µg/mL"}, {"measurement": "time kill effect", "setting": "[16]; 24 hours at 35 °C", "value": "bacteriostatic effect"}, {"measurement": "increase in log10 cfu/mL of the bacterial population", "setting": "[16]; through 24 hours", "value": "≤ 2", "unit": "fold"}, {"measurement": "MIC", "setting": "[4]", "value": 12.5, "unit": "µg/mL"}, {"measurement": "MIC Ab05", "setting": "[15]", "value": "moderate growth inhibitor"}, {"measurement": "MIC", "setting": "[6]", "value": 12.5, "unit": "µg/mL"}, {"measurement": "MIC", "setting": "[7]", "value": 6.25, "unit": "µg/mL"}, {"measurement": "MIC", "setting": "[8]", "value": 6.25, "unit": "µg/mL"}, {"measurement": "MIC Ab47", "setting": "[10]", "value": "moderate growth inhibitor"}, {"measurement": "MIC", "setting": "[10]", "value": 6.25, "unit": "µg/mL"}, {"measurement": "MIC", "setting": "[11]", "value": 3.12, "unit": "µg/mL"}, {"measurement": "MIC", "setting": "[12]", "value": 0.78, "unit": "µg/mL"}]}
